# In ChEMBL document CHEMBL1148489, “Synthesis and structure-activity relationships of 1-arylmethyl-5-aryl-6-methyluracils as potent gonadotropin-releasing hormone receptor antagonists” (J Med Chem, 2004):
# Tests used:
# [1] = target: T1, Gonadotropin-releasing hormone receptor (Homo sapiens, UniProt P30968); test: Binding affinity evaluated by the ability to inhibit des-Gly10[125I]Tyr5,D-Leu6,NMeLeu7,Pro9-NEt]- Gonadotropin-releasing hormone binding to cloned human Gonadotropin-releasing hormone receptor expressed in HEK293 cells; format: cell-based
# T1 sequence (P30968 whole entry): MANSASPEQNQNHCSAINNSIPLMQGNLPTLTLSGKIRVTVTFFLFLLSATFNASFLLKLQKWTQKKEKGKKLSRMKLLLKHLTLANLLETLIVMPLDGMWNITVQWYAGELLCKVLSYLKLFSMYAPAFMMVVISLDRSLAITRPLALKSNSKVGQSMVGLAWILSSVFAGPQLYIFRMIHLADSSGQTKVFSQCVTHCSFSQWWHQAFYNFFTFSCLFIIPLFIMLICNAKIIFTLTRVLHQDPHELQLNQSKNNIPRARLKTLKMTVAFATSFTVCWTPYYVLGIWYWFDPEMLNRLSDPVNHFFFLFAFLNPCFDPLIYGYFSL
# [2] = Half life was determined; format: ADME, organism-based; conditions: mouse, in vivo
# How it was run: (§1)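 Terminal blood at preset times, composite sampling, plus hepatic portal vein samples under isoflurane. Plasma flash-frozen; LLOQ 5 ng/mL. Parameters from a noncompartmental model.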
# [3] = target: T2, Gonadotropin-releasing hormone receptor (Rattus norvegicus, UniProt P30969); test: In vivo inhibition of rat Gonadotropin releasing hormone receptor; format: organism-based
# T2 sequence (P30969 whole entry): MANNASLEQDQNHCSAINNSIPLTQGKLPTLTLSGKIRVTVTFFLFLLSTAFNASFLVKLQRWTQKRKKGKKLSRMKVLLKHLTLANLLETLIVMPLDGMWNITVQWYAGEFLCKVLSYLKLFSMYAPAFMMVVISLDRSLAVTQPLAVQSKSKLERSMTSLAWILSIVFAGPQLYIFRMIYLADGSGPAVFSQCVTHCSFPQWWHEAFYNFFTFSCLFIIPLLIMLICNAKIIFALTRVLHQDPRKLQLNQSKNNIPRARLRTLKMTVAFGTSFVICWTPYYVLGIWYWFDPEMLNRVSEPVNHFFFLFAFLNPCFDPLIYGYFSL
# [4] = Oral bioavailability in mouse; format: ADME, organism-based; conditions: in vivo; how it was run: as §1
# [5] = Clearance value was determined; format: ADME, organism-based; conditions: mouse, in vivo; how it was run: as §1
# [6] = target: T1, Gonadotropin-releasing hormone receptor; test: In vitro inhibition of [Ca2+] influx in RBL cells expressing Gonadotropin-releasing hormone receptor; format: functional, cell-based
# How it was run: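 RBL cells stably expressing full-length human GnRH receptor, attached overnight and loaded with 2 μM Fluo-4 for 1 h at 37 °C. Cells washed, then preincubated 1 min with increasing compound before 5 nM GnRH stimulation. Ca2+ flux read as fluorescence on FLIPR; IC50 derived.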
# Mus musculus = test: AUC value was determined after oral administration; format: ADME, organism-based, Plasma; conditions: in vivo; how it was run: as §1
# [7] = target: T2, Gonadotropin-releasing hormone receptor; test: In vivo inhibition of rat Gonadotropin-releasing hormone receptor; format: organism-based
structure (smiles),measurement,setting,value
C=Cc1ccc(-c2c(C)n(Cc3c(F)cccc3F)c(=O)n(CCN(C)CCc3ccccn3)c2=O)cc1,Ki,[1],340 nM
COc1cccc(-c2c(C)n(Cc3c(F)cccc3F)c(=O)n(CCN(C)CCc3ccccn3)c2=O)c1F,Ki,[1],3 nM
Cc1c(-c2ccc3c(c2)OC(F)(F)O3)c(=O)n(CCN(C)CCc2ccccn2)c(=O)n1Cc1c(F)cccc1F,Ki,[1],470 nM
Cc1c(-c2cccc(F)c2)c(=O)n(CCN(C)CCc2ccccn2)c(=O)n1Cc1c(F)cccc1F,Ki,[1],1200 nM
Cc1c(-c2ccc3oc4ccccc4c3c2)c(=O)n(CCN(C)CCc2ccccn2)c(=O)n1Cc1c(F)cccc1F,Ki,[1],170 nM
COc1ccc(-c2c(C)n(Cc3c(F)cccc3F)c(=O)n(CCN(C)CCc3ccccn3)c2=O)cc1OC,Ki,[1],4800 nM
COCc1ccc(-c2c(C)n(Cc3c(F)cccc3F)c(=O)n(CCN(C)CCc3ccccn3)c2=O)cc1,Ki,[1],1400 nM
Cc1c(-c2ccccc2F)c(=O)n(CCN(C)CCc2ccccn2)c(=O)n1Cc1c(F)cccc1F,Ki,[1],81 nM
COc1cccc(-c2c(C)n(Cc3c(F)cccc3F)c(=O)n(C[C@@H](C)NCc3nccs3)c2=O)c1F,half-life,[2],78 min
same,Ki,[1],13 nM
same,Ki,[3],10000 nM
same,bioavailability,[4],6%
same,clearance,[5],97.3 mL/min/kg
same,IC50,[6],6.1 nM
same,AUC,Mus musculus,104 ng·h/mL
COc1cc(-c2c(C)n(Cc3c(F)cccc3F)c(=O)n(CCN(C)CCc3ccccn3)c2=O)cc(OC)c1OC,Ki,[1],10800 nM
Cc1ccc(-c2c(C)n(Cc3c(F)cccc3F)c(=O)n(CCN(C)CCc3ccccn3)c2=O)cc1,Ki,[1],220 nM
Cc1c(-c2cccc(Cl)c2)c(=O)n(CCN(C)CCc2ccccn2)c(=O)n1Cc1c(F)cccc1F,Ki,[1],370 nM
Cc1c(-c2ccc3ccccc3c2)c(=O)n(CCN(C)CCc2ccccn2)c(=O)n1Cc1c(F)cccc1F,Ki,[1],460 nM
CCc1ccc(CN[C@@H](C)Cn2c(=O)c(-c3cccc(OC)c3F)c(C)n(Cc3c(F)cccc3F)c2=O)o1,Ki,[1],15 nM
same,IC50,[6],27 nM
same,Ki,[7],4900 nM
Cc1c(-c2ccc(C(C)C)cc2)c(=O)n(CCN(C)CCc2ccccn2)c(=O)n1Cc1c(F)cccc1F,Ki,[1],110 nM
COc1cccc(-c2c(C)n(Cc3c(F)cccc3F)c(=O)n(C[C@H](C)NCc3ccccc3)c2=O)c1F,Ki,[1],25 nM
same,IC50,[6],38 nM
same,Ki,[7],25000 nM
COc1cccc(-c2c(C)n(Cc3c(F)cccc3F)c(=O)n(C[C@H](C)NCc3sccc3C)c2=O)c1F,Ki,[1],4 nM
same,IC50,[6],4 nM
same,Ki,[7],3200 nM
COc1cccc(-c2c(C)n(Cc3c(F)cccc3F)c(=O)n(C[C@H](C)NC3CCCC3)c2=O)c1F,half-life,[2],36 min
same,bioavailability,[4],2.2%
same,clearance,[5],70.7 mL/min/kg
same,AUC,Mus musculus,57 ng·h/mL
COc1cccc(-c2c(C)n(Cc3c(F)cccc3F)c(=O)n([C@H](C)CNCc3ccccc3C)c2=O)c1F,Ki,[1],7 nM
CCC(CC)N[C@@H](C)Cn1c(=O)c(-c2cccc(OC)c2F)c(C)n(Cc2c(F)cccc2F)c1=O,half-life,[2],54 min
same,bioavailability,[4],8.2%
same,clearance,[5],129 mL/min/kg
same,AUC,Mus musculus,110 ng·h/mL
CSc1ccc(-c2c(C)n(Cc3c(F)cccc3F)c(=O)n(CCN(C)CCc3ccccn3)c2=O)cc1,Ki,[1],120 nM
CCOc1ccc(-c2c(C)n(Cc3c(F)cccc3F)c(=O)n(CCN(C)CCc3ccccn3)c2=O)cc1,Ki,[1],680 nM
COCc1cccc(-c2c(C)n(Cc3c(F)cccc3F)c(=O)n(CCN(C)CCc3ccccn3)c2=O)c1,Ki,[1],1500 nM
Cc1c(-c2cccc(C(C)C)c2)c(=O)n(CCN(C)CCc2ccccn2)c(=O)n1Cc1c(F)cccc1F,Ki,[1],240 nM
COc1cccc(-c2c(C)n(Cc3c(F)cccc3F)c(=O)n(CCN(C)CCc3ccccn3)c2=O)c1,half-life,[2],24 min
same,bioavailability,[4],1.6%
same,clearance,[5],120 mL/min/kg
same,AUC,Mus musculus,23 ng·h/mL
